Source: ChEMBL document CHEMBL4007452, “Discovery of an Orally Selective Inhibitor of Signal Transducer and Activator of Transcription 3 Using Advanced Multiple Ligand Simultaneous Docking” (J Med Chem, 2017)
pIC50, pKi: −log10 of the molar value. The source made the active and inactive calls. The calls are words filed in the database; no cut-off is given here.

Legend:
[1] = molecular target: Signal transducer and activator of transcription 3 (Homo sapiens, UniProt P40763); assay: Binding affinity to fluorescently labeled STAT3 (unknown origin) by MST-analysis
In short: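 Labeled STAT3 protein held constant at 10-20 nM, titrated against up to 16 serial dilutions of unlabeled inhibitor. […] Protein was dye-labeled and freed of excess dye within 45 min. Equal volumes were mixed, loaded into glass capillaries and read by microscale thermophoresis.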

[2] = molecular target: T1, Signal transducer and activator of transcription 1-alpha/beta (Homo sapiens) (UniProt P42224); assay: Inhibition of STAT1 in human MDA-MB-231 cells assessed as reduction in IFN-gamma-induced STAT1 phosphorylation at 2.5 to 5 uM preincubated for 2 hrs followed by IFN-gamma stimulation measured after 30 mins by Western blot analysis; format: cell-based
T1 sequence (whole entry): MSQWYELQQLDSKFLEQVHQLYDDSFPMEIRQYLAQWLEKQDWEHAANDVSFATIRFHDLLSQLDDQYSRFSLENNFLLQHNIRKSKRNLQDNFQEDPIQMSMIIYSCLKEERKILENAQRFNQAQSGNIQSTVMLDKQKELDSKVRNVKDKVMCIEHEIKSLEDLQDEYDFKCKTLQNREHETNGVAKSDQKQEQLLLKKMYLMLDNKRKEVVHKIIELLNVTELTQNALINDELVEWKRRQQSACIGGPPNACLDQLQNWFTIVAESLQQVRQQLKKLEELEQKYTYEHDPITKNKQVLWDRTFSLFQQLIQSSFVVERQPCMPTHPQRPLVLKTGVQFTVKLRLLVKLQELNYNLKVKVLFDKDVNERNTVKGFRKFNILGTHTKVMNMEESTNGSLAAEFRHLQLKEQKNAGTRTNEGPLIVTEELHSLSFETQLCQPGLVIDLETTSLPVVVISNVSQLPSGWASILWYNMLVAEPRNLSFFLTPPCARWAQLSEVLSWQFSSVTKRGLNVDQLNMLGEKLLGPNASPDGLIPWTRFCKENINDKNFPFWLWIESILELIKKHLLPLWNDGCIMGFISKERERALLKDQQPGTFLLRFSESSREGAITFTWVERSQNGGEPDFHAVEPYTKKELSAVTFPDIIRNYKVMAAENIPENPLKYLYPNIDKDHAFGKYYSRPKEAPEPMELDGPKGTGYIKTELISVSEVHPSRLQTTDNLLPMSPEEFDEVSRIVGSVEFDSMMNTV
In short: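 MDA-MB-231 cells were allowed to adhere overnight, then serum-starved. They were pretreated 2 h with 2.5-5 µM compound or DMSO and stimulated with IFN-γ (50 ng/mL). Cells were harvested after 30 min and immunoblotted for P-STAT1(Y701) and T-STAT1.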

[3] = system: MDA-MB-231; assay: Effect on total STAT3 level in human MDA-MB-231 cells at 2.5 to 5 uM after 12 hrs by immunoblot analysis; format: ADME, cell-based; conditions: mda-mb-231, 12 h
In short: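 MDA-MB-231 cells at 60–80% confluence were treated 12 h with 10% FBS at 2.5-10 µM or 2.5-5 µM, against a DMSO control. Whole-cell lysates were immunoblotted, with bands quantified as percent of control.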

[4] = system: Mus musculus; assay: Toxicity in BALB/c nude mouse xenografted with human MDA-MB-231 cells assessed as reduction in body weight at 2.5 to 10 mg/kg, po qd administered for 32 days; format: organism-based; conditions: in vivo, 768 h
In short: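 MDA-MB-231 cells (5 x 10^6) were implanted s.c. in the flank of 6-week-old female athymic BALB/c nude mice. Oral dosing started at a tumor volume of about 100 mm3, with 8 mice per group and a saline vehicle control. […] Body weight was tracked over the 32-day treatment.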

[5] = system: MDA-MB-231; assay: Antiproliferative activity against human MDA-MB-231 cells after 24 hrs by MTT assay; format: functional, cell-based; conditions: MDA-MB-231, 24 h
In short: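 Cells were seeded at 3000 per well and incubated 24 h at 37 °C. Compounds were added in triplicate with 10% FBS: 0.1-10 or 0.1-20 µM for cancer lines, 3.125-400 µM for MCF-10A. Viability was read by MTT absorbance at 595 nm, with IC50 fitted from the curves. DMSO stocks were 20 mM.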

[6] = molecular target: T2, Signal transducer and activator of transcription 5A (Homo sapiens) (UniProt P42229); assay: Inhibition of STAT5 dimerization in human MDA-MB-231 cells assessed as inhibition of STAT5-STAT5 DNA binding activity at 5 uM after 24 hrs by EMSA; format: cell-based
T2 sequence (whole entry): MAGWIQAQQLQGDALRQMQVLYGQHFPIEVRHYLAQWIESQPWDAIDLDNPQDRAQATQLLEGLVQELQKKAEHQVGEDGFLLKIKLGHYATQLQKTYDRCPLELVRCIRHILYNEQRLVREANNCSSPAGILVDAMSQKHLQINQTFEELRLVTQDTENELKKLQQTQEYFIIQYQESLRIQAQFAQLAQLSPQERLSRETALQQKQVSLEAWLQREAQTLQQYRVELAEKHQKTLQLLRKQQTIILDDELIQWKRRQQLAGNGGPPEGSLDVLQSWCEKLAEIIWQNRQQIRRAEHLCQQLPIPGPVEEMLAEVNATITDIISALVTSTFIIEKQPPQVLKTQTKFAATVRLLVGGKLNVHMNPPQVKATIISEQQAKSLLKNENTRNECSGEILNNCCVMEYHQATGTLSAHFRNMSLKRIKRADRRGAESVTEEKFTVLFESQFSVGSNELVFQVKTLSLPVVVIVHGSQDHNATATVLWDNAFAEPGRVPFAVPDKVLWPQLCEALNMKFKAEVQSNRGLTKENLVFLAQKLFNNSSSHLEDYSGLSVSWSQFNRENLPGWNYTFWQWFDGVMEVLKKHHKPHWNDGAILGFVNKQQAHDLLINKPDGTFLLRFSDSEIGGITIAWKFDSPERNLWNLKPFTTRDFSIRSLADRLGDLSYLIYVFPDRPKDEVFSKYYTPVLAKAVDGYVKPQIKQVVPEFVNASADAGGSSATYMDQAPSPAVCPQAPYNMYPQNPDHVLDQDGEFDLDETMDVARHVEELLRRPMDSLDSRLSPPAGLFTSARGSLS
In short: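 MDA-MB-231 cells were treated at 5 µM for 0-24 h before nuclear extract preparation. Extracts were incubated with biotin-labeled probe for 30 min at room temperature, then analysed by EMSA.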

[7] = system: Mus musculus; assay: Acute toxicity in ICR mouse assessed as mortality at 200 to 1000 mg/kg, ip measured up to 2 weeks post-treatment; format: organism-based; conditions: in vivo, 336 h
In short: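 ICR mice of both sexes, 7 weeks old, randomized into groups of 10. Each received a single intraperitoneal dose at 200, 400, 600, 800 or 1000 mg/kg.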

[8] = system: Rattus norvegicus; assay: AUMC (0 to infinity) in Sprague-Dawley rat plasma at 1 mg/kg, iv measured after 24 hrs by UPLC analysis; format: ADME, organism-based; conditions: in vivo
In short: (§1)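 Rat plasma sampled from 2 min to 24 h after a single i.v. (1 mg/kg) or p.o. (10 mg/kg) dose. Parameters were derived from the concentration-time profiles. The bioanalytical method was validated to FDA guidelines for selectivity, linearity, LLOQ, accuracy, precision, recovery, matrix effect and stability.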

[9] = Initial plasma concentration in Sprague-Dawley rat at 1 mg/kg, iv measured after 24 hrs by UPLC analysis; format: ADME, organism-based; in short: as §1

Signal transducer and activator of transcription 3, sequence (P40763 whole entry): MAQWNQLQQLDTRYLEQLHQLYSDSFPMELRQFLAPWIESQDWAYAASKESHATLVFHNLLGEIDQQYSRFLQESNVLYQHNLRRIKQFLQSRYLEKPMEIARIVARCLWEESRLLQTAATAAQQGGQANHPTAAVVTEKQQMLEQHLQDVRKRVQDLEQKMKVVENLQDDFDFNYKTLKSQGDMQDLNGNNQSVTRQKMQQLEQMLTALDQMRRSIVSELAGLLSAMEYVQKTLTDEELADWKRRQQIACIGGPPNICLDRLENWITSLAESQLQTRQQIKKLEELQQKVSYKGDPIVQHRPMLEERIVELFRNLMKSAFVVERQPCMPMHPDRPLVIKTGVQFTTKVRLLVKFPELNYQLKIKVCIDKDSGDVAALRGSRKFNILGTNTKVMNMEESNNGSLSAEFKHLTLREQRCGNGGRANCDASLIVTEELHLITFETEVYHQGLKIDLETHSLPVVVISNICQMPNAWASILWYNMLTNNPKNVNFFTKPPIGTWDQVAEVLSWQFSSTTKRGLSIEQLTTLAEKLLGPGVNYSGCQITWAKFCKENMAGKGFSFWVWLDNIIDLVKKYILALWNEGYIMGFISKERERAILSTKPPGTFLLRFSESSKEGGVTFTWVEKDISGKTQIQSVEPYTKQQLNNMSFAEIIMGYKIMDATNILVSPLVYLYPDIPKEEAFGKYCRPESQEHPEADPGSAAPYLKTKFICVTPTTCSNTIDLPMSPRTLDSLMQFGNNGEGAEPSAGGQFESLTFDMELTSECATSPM

Q: With `NS(=O)(=O)c1cccc2c1C(=O)C=C(Nc1ccccc1N1CCNCC1)C2=O` as the compound, how does the pKi [1] read?
A: 5.62

Q: And the inhibition [2]?
A: inactive

Q: What about the Activity [3] of the same compound?
A: Non-Toxic

Q: What about the Activity [4] of the same compound?
A: Non-Toxic

Q: And the pIC50 [5]?
A: 6.15

Q: And the inhibition [6]?
A: inactive

Q: What about the Activity [7] of the same compound?
A: Non-Toxic

Q: What about the AUMC [8] of the same compound?
A: 149 hr2.ng/ml

Q: And the C0 at 24 h [9]?
A: 382 ng/mL
